Results published in ChEMBL document CHEMBL3132834, “Synthesis and biological activity of NOSH-naproxen (AVT-219) and NOSH-sulindac (AVT-18A) as potent anti-inflammatory agents with chemotherapeutic potential” (Medchemcomm, 2013).

Legend:
HT-29 [1] = experiment: Induction of human HT-29 cells assessed as assessed as early apoptotic cells at IC50 concentration after 3 hrs by propidium iodide staining-based flow cytometric analysis; format: functional
Jurkat [2] = experiment: Ratio of sulindac IC50 to compound IC50 for human Jurkat cells after 24 hrs by MTT assay; format: functional
In short: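 Jurkat T cells grown in suspension in RPMI 1640 with 10% FCS. 30,000 cells/well added to serially diluted compounds in V-bottom plates, 24 h at 37°C in 5% CO₂. MTT (1.1 mg/mL) added for 4 h more, formazan dissolved in DMSO, A570 read. IC₅₀ from 5–7 experiments in triplicate; ratio is parent IC₅₀ over hybrid IC₅₀.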

[3] = Cytotoxicity against human IMR90 cells assessed as growth inhibition after 24 hrs by MTT assay; format: cell-based; settings: IMR-90, 24 h
In short: (§1)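 Normal human cells: IMR-90 lung fibroblasts in EMEM with 10% heat-inactivated FCS and 2 mmol/L L-glutamine; primary pancreatic epithelial ACBRI 515 in serum-free medium with attachment factor; HMEpC in mammary epithelial growth medium. Exposed to a range of concentrations for 24 h; IC₅₀ from cell numbers. Mean ± SEM of 3 experiments in duplicate.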

HT-29 [4] = experiment: Induction of human HT-29 cells assessed as assessed as early apoptotic cells at IC50 concentration after 12 hrs by propidium iodide staining-based flow cytometric analysis; format: functional
[5] = Selectivity ratio of IC50 for human BxPC3 cells to IC50 for human ACBRI 515 cells; format: ADME, cell-based, BXPC-3; settings: BxPC3 cells versus ACBRI 515 cells, read-out: Ratio IC50
[6] = (§2) Cytotoxicity against human BxPC3 cells assessed as growth inhibition after 24 hrs by MTT assay; format: functional, cell-based; settings: BXPC-3, 24 h
In short: (§3)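 Cells grown in 10% FCS medium: HT-29 in McCoy 5A; MCF-7 and BxPC-3 in DMEM. 50,000 cells/well exposed to a range of concentrations for 24 h. MTT added for 2 h at 37°C, formazan dissolved in 10% SDS/0.01 M HCl, A570 read. IC₅₀ from cell numbers; mean ± S.E.M. of 5–7 experiments in triplicate. Ratios are parent IC₅₀ over hybrid IC₅₀.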

BXPC-3 [7] = experiment: as §2; format: functional, cell-based; in short: as §3
Rattus norvegicus [8] = experiment: Antiinflammatory activity in Wistar rat assessed as inhibition of carrageenan-induced paw volume at 467 mg/kg through gavage administered 1 hr prior to carrageenan-challenge measured after 4 hrs (reference value: 1.1 +/- 0.1 mL; format: functional
[9] = Selectivity ratio of IC50 for human BxPC3 cells to IC50 for human IMR90 cells; format: ADME, cell-based, IMR-90; settings: BxPC3 cells versus IMR90 cells, read-out: Ratio IC50
Rattus norvegicus [10] = experiment: Antiinflammatory activity in carrageenan-induced Wistar rat model assessed as inhibition of PGE2 level at 467 mg/kg through gavage administered 1 hr prior to carrageenan-challenge measured after 4 hrs (reference value: 95 +/- 7 pg/mL); format: functional
HT-29 [11] = experiment: Cell cycle arrest in human HT-29 cells assessed as accumulation at sub G2/M phase at IC50 concentration after 24 hrs by propidium iodide staining-based flow cytometric analysis (reference value: 27.7 +/- 42%); format: functional
[12] = Selectivity ratio of IC50 for human MCF7 cells to IC50 for human IMR90 cells; format: ADME, cell-based, IMR-90; settings: MCF7 cells versus IMR90 cells, read-out: Ratio IC50
HT-29 [13] = experiment: Antiproliferative activity against human HT-29 cells assessed as reduction in PCNA expression at IC50 concentration after 24 hrs; format: functional
[14] = Cytotoxicity against human ACBRI 515 cells assessed as growth inhibition after 24 hrs by MTT assay; format: cell-based; settings: ACBRI-515, 24 h; in short: as §1
HT-29 [15] = experiment: Antiproliferative activity against human HT-29 cells assessed as reduction in PCNA expression at IC50 concentration; format: functional, cell-based; settings: TDE = time-dependent effect
HT-29 [16] = experiment: Cell cycle arrest in human HT-29 cells assessed as accumulation at G0/G1 phase at IC50 concentration after 24 hrs by propidium iodide staining-based flow cytometric analysis (reference value: 40.9 +/- 3.1%); format: functional
HT-29 [17] = experiment: Cytotoxicity against human HT-29 cells assessed as growth inhibition after 24 hrs by MTT assay; format: functional, cell-based; settings: for IC50: HT-29, 24 h; in short: as §3
[18] = Selectivity ratio of IC50 for human HT-29 cells to IC50 for human IMR90 cells; format: ADME, cell-based; settings: HT-29 cells versus IMR90 cells, read-out: Ratio IC50
[19] = Selectivity ratio of IC50 for human MCF7 cells to IC50 for human HMEpC cells; format: ADME, cell-based; settings: MCF7 cells versus HMEpC cells, read-out: Ratio IC50
HT-29 [20] = experiment: Induction of human HT-29 cells assessed as assessed as early apoptotic cells at IC50 concentration after 6 hrs by propidium iodide staining-based flow cytometric analysis; format: functional
MCF7 = experiment: Cytotoxicity against human MCF7 cells assessed as growth inhibition after 24 hrs by MTT assay; format: functional, cell-based; settings: for IC50: MCF7, 24 h; in short: as §3
HT-29 [21] = experiment: Induction of human HT-29 cells assessed as assessed as early apoptotic cells at IC50 concentration after 24 hrs by propidium iodide staining-based flow cytometric analysis; format: functional
Jurkat [22] = experiment: Cytotoxicity against human Jurkat cells assessed as growth inhibition after 24 hrs by MTT assay; format: functional, cell-based
In short: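 30,000 cells/well added to serially diluted compounds in V-bottom plates, 24 h at 37°C in 5% CO₂. MTT (1.1 mg/mL) added for 4 h more, formazan dissolved in DMSO, A570 read. IC₅₀ from 5–7 experiments in triplicate; ratio is parent IC₅₀ over hybrid IC₅₀.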

Serum [23] = experiment: Prodrug conversion in carrageenan-induced Wistar rat model assessed as sulfide species in serum at 467 mg/kg through gavage administered 1 hr prior to carrageenan-challenge; format: ADME, organism-based; parameters: dose 467 mg/kg; settings: in vivo, po
In short: (§4)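 Blood taken at the end of the carrageenan edema study from gavage-dosed rats (3 per group). Sulfide measured by the methylene blue method: plasma mixed with zinc acetate, trichloroacetic acid, N,N-dimethyl-p-phenylenediamine and FeCl₃ in 7.2M HCl, A670 read after 15 min. Run in duplicate against a NaHS calibration curve (1-250 μM). The read-out is total H₂S + HS⁻ + S²⁻.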

[24] = Selectivity ratio of IC50 for human Jurkat cells to IC50 for human IMR90 cells; format: ADME, cell-based; settings: Jurkat cells versus IMR90 cells, read-out: Ratio IC50
HT-29 [25] = experiment: Cell cycle arrest in human HT-29 cells assessed as accumulation at S phase at IC50 concentration after 24 hrs by propidium iodide staining-based flow cytometric analysis (reference value: 31.7 +/- 3.7%); format: functional
[26] = Cytotoxicity against human HMEpC cells assessed as growth inhibition after 24 hrs by MTT assay; format: cell-based; in short: as §1
BXPC-3 [27] = experiment: Ratio of naproxen IC50 to compound IC50 for human BxPC3 cells after 24 hrs by MTT assay; format: functional
Rattus norvegicus [28] = experiment: Antiinflammatory activity in Wistar rat assessed as inhibition of carrageenan-induced paw volume at 188 mg/kg through gavage administered 1 hr prior to carrageenan-challenge measured after 4 hrs (reference value: 1.1 +/- 0.1 mL); format: functional
HT-29 [29] = experiment: Cell cycle arrest in human HT-29 cells assessed as accumulation at sub G2/M phase at IC50 concentration after 24 hrs by propidium iodide staining-based flow cytometric analysis (reference value: 28.7 +/- 2.1%); format: functional
Serum [30] = experiment: Prodrug conversion in carrageenan-induced Wistar rat model assessed as sulfide species in serum at 188 mg/kg through gavage administered 1 hr prior to carrageenan-challenge; format: ADME, organism-based; parameters: dose 188 mg/kg; settings: in vivo, po; in short: as §4
HT-29 [31] = experiment: Cell cycle arrest in human HT-29 cells assessed as accumulation at S phase at IC50 concentration after 24 hrs by propidium iodide staining-based flow cytometric analysis (reference value: 29.2 +/- 3.3%); format: functional
HT-29 [32] = experiment: Cell cycle arrest in human HT-29 cells assessed as accumulation at G0/G1 phase at IC50 concentration after 24 hrs by propidium iodide staining-based flow cytometric analysis (reference value: 42.2 +/- 4%); format: functional
Rattus norvegicus [33] = experiment: Antiinflammatory activity in carrageenan-induced Wistar rat model assessed as inhibition of PGE2 level at 188 mg/kg through gavage administered 1 hr prior to carrageenan-challenge measured after 4 hrs (reference value: 95 +/- 7 pg/mL); format: functional

Compound	Activity (HT-29 [1]) [%]	IC50 [3] [nM]	Activity (HT-29 [4]) [%]	selectivity ratio [5]	IC50 [6] [nM]	growth inhibition (GI) (BXPC-3 [7])	selectivity ratio [9]	selectivity ratio [12]	inhibition (INH) (HT-29 [13]) [%]	IC50 [14] [nM]	inhibition (HT-29 [15])	growth inhibition (GI) (HT-29 [17])	IC50 (HT-29 [17]) [nM]	selectivity ratio [18]	selectivity ratio [19]	Activity (HT-29 [20]) [%]	growth inhibition (GI) (MCF7)	IC50 (MCF7) [nM]	Activity (HT-29 [21]) [%]	IC50 (Jurkat [22]) [nM]	further results
CC1=C(CC(=O)Oc2ccc(OC(=O)CCCO[N+](=O)[O-])c(C(=O)Oc3ccc(-c4cc(=S)ss4)cc3)c2)c2cc(F)ccc2/C1=C\c1ccc([S+](C)[O-])cc1 (stereo unspecified)	2.8	21700	23.2	> 200	120	Dose-dependent effect	70	70	50	> 25000	tde	Dose-dependent effect	89	70	150	10.1	Dose-dependent effect	100	39.4	270	Ratio IC50 (Jurkat [2]): 2500; Activity (Rattus norvegicus [8]): 0.21 mL; Activity (Rattus norvegicus [10]): 29 pg/mg; Activity (HT-29 [11]): 59.8%; Activity (HT-29 [16]): 29.6%; growth inhibition (GI) (Jurkat [22]): Dose-dependent effect; Stability (Serum [23]): Stable; selectivity ratio [24]: 70; Activity (HT-29 [25]): 10.6%; IC50 [26]: 15200 nM
C[C@H](C(=O)Oc1ccc(-c2cc(=S)ss2)cc1)c1ccc2cc(OC(=O)CCCO[N+](=O)[O-])ccc2c1	9.2	20000	31.9	147	150	Dose-dependent effect	70	70	50	22000	tde	Dose-dependent effect	80	70	115	25.3	Dose-dependent effect	120	59.2	100	Ratio IC50 (BXPC-3 [27]): 16000; Activity (Rattus norvegicus [28]): 0.15 mL; Activity (HT-29 [29]): 19.5%; Stability (Serum [30]): Stable; Activity (HT-29 [31]): 22.3%; Activity (HT-29 [32]): 58.2%; Activity (Rattus norvegicus [33]): 35 pg/mg; growth inhibition (GI) (Jurkat [22]): Dose-dependent effect; selectivity ratio [24]: 70; IC50 [26]: 13800 nM
CC(=O)N[C@H](C(=O)O)C(C)(C)SN=O													508000								
